Measurements reported in ChEMBL document CHEMBL1123853, “A novel class of cardiotonics. Synthesis and pharmacological properties of [4-(substituted-amino)phenyl]pyridazinones and related derivatives” (1987).

Legend:
[1] = species: Canis familiaris; test: Positive inotropic in the isolated papillary muscle of the dog.; format: functional, Canis lupus familiaris
How it was run: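 Right ventricular anterior papillary muscle with septum, from mongrel dogs (7–12 kg, pentobarbital 30 mg/kg iv). It was perfused at about 100 mmHg via the septal artery with blood from a heparinized donor dog and paced at 120/min (1 ms pulses, about 1.5× threshold). Isometric tension was recorded. Saline solutions were injected intra-arterially, with amrinone as reference. ED15 (15% rise in developed tension) was taken from log dose-response curves. Results are mean ± SEM (n = 7) or mean ± range (n = 2).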

[2] = species: Canis familiaris; test: Positive inotropic activity determined in the […](that produced 30% increase in dose- response curves [dP/dt(max)]); format: functional; conditions: Canis lupus familiaris
How it was run: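 In the anesthetized open-chest dog (mongrel, 7–15 kg, pentobarbital 30 mg/kg iv, ventilated on room air), compounds were given intravenously and LV dP/dtmax was recorded. The dose giving a 30% rise in dP/dtmax was read from the dose-response curves. Results are mean ± SEM (n = 3) or mean ± range (n = 2).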

[3] = test system: Canis familiaris; test: Inotropic activity determined by evaluating the % change in Cardiac out put (CO)at a dose of 100 ug/kg administered intravenously […]; format: functional, Canis lupus familiaris
How it was run: (§1)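 Mongrel dogs of either sex, 7–15 kg, anesthetized with sodium pentobarbital (30 mg/kg iv), open-chest, intubated and ventilated on room air. Compounds given intravenously. A femoral artery catheter with pressure transducer recorded SBP and DBP. dP/dtmax, right ventricular contractile force, cardiac output and heart rate were also recorded, as % change at each iv dose.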

[4] = test system: Canis familiaris; test: Inotropic activity determined by evaluating the % change in contractile force (CF) of right ventricle at a dose of 100 ug/kg administered intravenously […]; format: functional, Canis lupus familiaris, Heart right ventricle; how it was run: as §1
[5] = test system: Canis familiaris; test: Inotropic activity determined by evaluating the % change in Heart Rate (HR) at a dose of 100 ug/kg administered intravenously […]; format: functional, Canis lupus familiaris; how it was run: as §1
[6] = test system: Canis familiaris; test: Inotropic activity determined by evaluating the % change in Cardiac out put (CO)at a dose of 30 ug/kg administered intravenously […]; format: functional, Canis lupus familiaris; how it was run: as §1
[7] = test system: Canis familiaris; test: Inotropic activity determined by evaluating the % change in Systolic Blood Pressure (SBP) at a dose of 100 ug/kg administered intravenously […]; format: functional, Canis lupus familiaris, Muscle tissue; how it was run: as §1
[8] = test system: Canis familiaris; test: Inotropic activity determined by evaluating the % change in contractile force (CF) of right ventricle at a dose of 30 ug/kg administered intravenously […]; format: functional, Canis lupus familiaris, Heart right ventricle; how it was run: as §1
[9] = test system: Canis familiaris; test: Inotropic activity determined by evaluating the % change in Heart Rate (HR) at a dose of 30 ug/kg administered intravenously […]; format: functional, Canis lupus familiaris; how it was run: as §1
[10] = test system: Canis familiaris; test: Inotropic activity determined by evaluating the maximum rate of rise in left ventricular pressure at a dose of 30 ug/kg administered intravenously […]; format: functional, Canis lupus familiaris, Muscle tissue; how it was run: as §1
[11] = test system: Canis familiaris; test: Inotropic activity determined by evaluating the % change in Diastolic Blood Pressure (DBP) at a dose of 100 ug/kg administered intravenously […]; format: functional, Canis lupus familiaris; how it was run: as §1
[12] = test system: Canis familiaris; test: Inotropic activity determined by evaluating the % change in Systolic Blood Pressure (SBP) at a dose of 30 ug/kg administered intravenously […]; format: functional, Canis lupus familiaris, Muscle tissue; how it was run: as §1
[13] = test system: Canis familiaris; test: Inotropic activity determined by evaluating the maximum rate of rise in left ventricular pressure at a dose of 100 ug/kg administered intravenously […]; format: functional, Canis lupus familiaris, Muscle tissue; how it was run: as §1
[14] = test system: Canis familiaris; test: Inotropic activity determined by evaluating the % change in Diastolic Blood Pressure (DBP) at a dose of 30 ug/kg administered intravenously […]; format: functional, Canis lupus familiaris; how it was run: as §1
[15] = test system: Canis familiaris; test: Inotropic activity determined by evaluating the % change in Diastolic Blood Pressure (DBP) at a dose of 10 ug/kg administered intravenously […]; format: functional, Canis lupus familiaris; how it was run: as §1
[16] = test system: Canis familiaris; test: Inotropic activity determined by evaluating the % change in Systolic Blood Pressure (SBP) at a dose of 10 ug/kg administered intravenously […]; format: functional, Canis lupus familiaris; how it was run: as §1
[17] = test system: Canis familiaris; test: Inotropic activity determined by evaluating the % change in contractile force (CF) of right ventricle at a dose of 10 ug/kg administered intravenously […]; format: functional, Canis lupus familiaris, Heart right ventricle; how it was run: as §1
[18] = test system: Canis familiaris; test: Inotropic activity determined by evaluating the maximum rate of rise in left ventricular pressure at a dose of 10 ug/kg administered intravenously […]; format: functional, Canis lupus familiaris, Muscle tissue; how it was run: as §1
[19] = test system: Canis familiaris; test: Inotropic activity determined by evaluating the % change in Heart Rate (HR) at a dose of 10 ug/kg administered intravenously […]; format: functional, Canis lupus familiaris; how it was run: as §1
[20] = test system: Canis familiaris; test: Inotropic activity determined by evaluating the % change in Cardiac out put (CO)at a dose of 10 ug/kg administered intravenously […]; format: functional, Canis lupus familiaris; how it was run: as §1
[21] = test system: Canis familiaris; test: Inotropic activity determined by evaluating the % change in Systolic Blood Pressure (SBP) at a dose of 300 ug/kg administered intravenously […]; format: functional, Canis lupus familiaris, Muscle tissue; how it was run: as §1
[22] = test system: Canis familiaris; test: Inotropic activity determined by evaluating the % change in Heart Rate (HR) at a dose of 300 ug/kg administered intravenously […]; format: functional, Canis lupus familiaris, Muscle tissue; how it was run: as §1
[23] = test system: Canis familiaris; test: Inotropic activity determined by evaluating the % change in contractile force (CF) of right ventricle at a dose of 300 ug/kg administered intravenously […]; format: functional, Canis lupus familiaris, Heart right ventricle; how it was run: as §1
[24] = test system: Canis familiaris; test: Inotropic activity determined by evaluating the % change in Diastolic Blood Pressure (DBP) at a dose of 300 ug/kg administered intravenously […]; format: functional, Canis lupus familiaris; how it was run: as §1
[25] = test system: Canis familiaris; test: Inotropic activity determined by evaluating the maximum rate of rise in left ventricular pressure at a dose of 300 ug/kg administered intravenously […]; format: functional, Canis lupus familiaris, Muscle tissue; how it was run: as §1
[26] = test system: Canis familiaris; test: Inotropic activity determined by evaluating the % change in Cardiac out put (CO)at a dose of 300 ug/kg administered intravenously […]; format: functional, Canis lupus familiaris; how it was run: as §1
[27] = test system: Canis familiaris; test: Inotropic activity determined by evaluating the % change in Diastolic Blood Pressure (DBP) at a dose of 1000 ug/kg administered intravenously […]; format: functional, Canis lupus familiaris; how it was run: as §1
[28] = test system: Canis familiaris; test: Inotropic activity determined by evaluating the % change in contractile force (CF) of right ventricle at a dose of 1000 ug/kg administered intravenously […]; format: functional, Canis lupus familiaris, Heart right ventricle; how it was run: as §1
[29] = test system: Canis familiaris; test: Inotropic activity determined by evaluating the maximum rate of rise in left ventricular pressure at a dose of 1000 ug/kg administered intravenously […]; format: functional, Canis lupus familiaris, Muscle tissue; how it was run: as §1
[30] = test system: Canis familiaris; test: Inotropic activity determined by evaluating the % change in Cardiac out put (CO)at a dose of 1000 ug/kg administered intravenously […]; format: functional, Canis lupus familiaris; how it was run: as §1
[31] = test system: Canis familiaris; test: Inotropic activity determined by evaluating the % change in Heart Rate (HR) at a dose of 1000 ug/kg administered intravenously […]; format: functional, Canis lupus familiaris; how it was run: as §1
[32] = test system: Canis familiaris; test: Inotropic activity determined by evaluating the % change in Systolic Blood Pressure (SBP) at a dose of 1000 ug/kg administered intravenously […]; format: functional, Canis lupus familiaris, Muscle tissue; how it was run: as §1

Row | SMILES | ED15 [1] [µg] | ED30 [2] [mg/kg] | Change of CO [3] [%] | Change of CF [4] [%] | Change of HR [5] [%] | Change of SBP [7] [%] | Change of DBP [11] [%] | dP/dt [13] [%] | Change of SBP [21] [%] | Change of HR [22] [%] | Change of CF [23] [%] | Change of DBP [24] [%] | dP/dt [25] [%] | Change of CO [26] [%] | further results
1 | O=C1CCC(c2ccc(NCc3ccncc3)cc2)=NN1 | >300 | – | – | – | – | – | – | – | – | – | – | – | – | – | –
2 | Cl.O=C1CCC(c2ccc(Nc3ccccn3)cc2)=NN1 | 17.5 | 0.106 | 22.1 | 40.5 | 16.7 | -27.2 | -25.5 | 37.8 | – | – | – | – | – | – | Change of CO [6]: 13.9%; Change of CF [8]: 22%; Change of HR [9]: 6.7%; dP/dt [10]: 16.1%; Change of SBP [12]: -13.7%; Change of DBP [14]: -15.6%
3 | CC1CC(=O)NN=C1c1ccc(Nc2ccccn2)cc1.Cl (stereo not drawn) | 3.2 | 0.022 | – | – | – | – | – | – | – | – | – | – | – | – | Change of CO [6]: 15.8%; Change of DBP [15]: -22.4%; Change of CF [8]: 44.4%; Change of HR [9]: 8.9%; dP/dt [10]: 46.4%; Change of SBP [12]: -17.6%; Change of SBP [16]: -14.1%; Change of CF [17]: 19.5%; dP/dt [18]: 19.3%; Change of DBP [14]: -31%; Change of HR [19]: 5.3%; Change of CO [20]: 12.7%
4 | CN(c1ccncc1)c1ccc(C2=NNC(=O)CC2)cc1.Cl | 38 | > 0.3 | 5.9 | 11 | 1.4 | -2.1 | -4 | 13.6 | -5.8 | 2.7 | 20 | -10.3 | 17.8 | 8.7 | –
5 | Cl.O=C1CCC(c2ccc(Nc3ncccn3)cc2)=NN1 | 165 | – | – | – | – | – | – | – | – | – | – | – | – | – | –
6 | O=C1CCC(c2ccc(NCc3ccnc4ccccc34)cc2)=NN1 | >300 | – | – | – | – | – | – | – | – | – | – | – | – | – | –
7 | CCc1cc(O)nnc1-c1ccc(Nc2ccncc2)cc1.Cl | >300 | > 1 | – | – | – | – | – | – | 0.4 | -0.1 | 2.8 | -0.9 | 1 | 3.9 | Change of DBP [27]: -9.3%; Change of CF [28]: 4.2%; dP/dt [29]: -0.9%; Change of CO [30]: 8.6%; Change of HR [31]: -2.9%; Change of SBP [32]: -5%
8 | CCC1CC(=O)NN=C1c1ccc(Nc2ccncc2)cc1.Cl (stereo not drawn) | 23 | 0.256 | 15.2 | 23.7 | 12 | -8.8 | -15.1 | 20.4 | -11.1 | 22.5 | 35.7 | -18.3 | 34.8 | 19.2 | –
